Test results as given in ChEMBL document CHEMBL4387724, “2-Pyridineformamide N(4)-ring incorporated thiosemicarbazones inhibit MCF-7 cells by inhibiting JNK pathway” (Bioorg Med Chem Lett, 2019).

Legend:
A-375 [1] = assay: Cytotoxicity against human A375 cells assessed as reduction in cell growth at 100 uM incubated for 72 hrs by MTT assay relative to control; assay type: functional; conditions: A-375, 72 h, read-out: GI
Outline: (§1)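 Cells grown in DMEM with 10% FBS and penicillin-streptomycin at 37 °C, 5% CO2, seeded at 3000 cells/well and attached overnight. Screening series given at 1, 3, 10, 100 μM; follow-up agent at 100 nM–3 μM; both 72 h, with 0.1% DMSO vehicle. MTT (5 mg/mL stock) added for 3 h at 37 °C, formazan dissolved in DMSO, absorbance read at 570 nm. Viability expressed as % of DMSO-treated wells from replicates.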

A-375 [2] = assay: Cytotoxicity against human A375 cells assessed as reduction in cell growth at 1 uM incubated for 72 hrs by MTT assay relative to control; assay type: functional; conditions: A-375, 72 h, read-out: GI; outline: as §1
MCF7 [3] = assay: Cytotoxicity against human MCF7 cells assessed as reduction in cell growth at 100 uM incubated for 72 hrs by MTT assay relative to control; assay type: functional; conditions: MCF7, 72 h, read-out: GI; outline: as §1
HeLa [4] = assay: Cytotoxicity against human HeLa cells assessed as reduction in cell growth incubated for 72 hrs by MTT assay; assay type: functional, cell-based; outline: as §1
A-375 [5] = assay: Cytotoxicity against human A375 cells assessed as reduction in cell growth at 10 uM incubated for 72 hrs by MTT assay relative to control; assay type: functional; conditions: A-375, 72 h, read-out: GI; outline: as §1
A-431 [6] = assay: Cytotoxicity against human A431 cells assessed as reduction in cell growth at 100 uM incubated for 72 hrs by MTT assay relative to control; assay type: functional; conditions: A-431, 72 h, read-out: GI; outline: as §1
A-375 [7] = assay: Cytotoxicity against human A375 cells assessed as reduction in cell growth at 30 uM incubated for 72 hrs by MTT assay relative to control; assay type: functional; conditions: A-375, 72 h, read-out: GI
MCF7 [8] = assay: Cytotoxicity against human MCF7 cells assessed as reduction in cell growth incubated for 72 hrs by MTT assay; assay type: functional, cell-based; conditions: MCF7, 72 h; outline: as §1
A-431 [9] = assay: Cytotoxicity against human A431 cells assessed as reduction in cell growth at 3 uM incubated for 72 hrs by MTT assay relative to control; assay type: functional; conditions: A-431, 72 h, read-out: GI; outline: as §1
HeLa [10] = assay: Cytotoxicity against human HeLa cells assessed as reduction in cell growth at 3 uM incubated for 72 hrs by MTT assay relative to control; assay type: functional; conditions: read-out: GI; outline: as §1
A-375 [11] = assay: Cytotoxicity against human A375 cells assessed as reduction in cell growth incubated for 72 hrs by MTT assay; assay type: functional, cell-based; conditions: A-375, 72 h; outline: as §1
MCF7 [12] = assay: Cytotoxicity against human MCF7 cells assessed as reduction in cell growth at 1 uM incubated for 72 hrs by MTT assay relative to control; assay type: functional; conditions: MCF7, 72 h, read-out: GI; outline: as §1
A-431 [13] = assay: Cytotoxicity against human A431 cells assessed as reduction in cell growth at 30 uM incubated for 72 hrs by MTT assay relative to control; assay type: functional; conditions: A-431, 72 h, read-out: GI
A-431 [14] = assay: Cytotoxicity against human A431 cells assessed as reduction in cell growth at 10 uM incubated for 72 hrs by MTT assay relative to control; assay type: functional; conditions: A-431, 72 h, read-out: GI; outline: as §1
HeLa [15] = assay: Cytotoxicity against human HeLa cells assessed as reduction in cell growth at 1 uM incubated for 72 hrs by MTT assay relative to control; assay type: functional; conditions: read-out: GI; outline: as §1
A-431 [16] = assay: Cytotoxicity against human A431 cells assessed as reduction in cell growth at 1 uM incubated for 72 hrs by MTT assay relative to control; assay type: functional; conditions: A-431, 72 h, read-out: GI; outline: as §1
MCF7 [17] = assay: Cytotoxicity against human MCF7 cells assessed as reduction in cell growth at 30 uM incubated for 72 hrs by MTT assay relative to control; assay type: functional; conditions: MCF7, 72 h, read-out: GI
HeLa [18] = assay: Cytotoxicity against human HeLa cells assessed as reduction in cell growth at 10 uM incubated for 72 hrs by MTT assay relative to control; assay type: functional; conditions: read-out: GI; outline: as §1
MCF7 [19] = assay: Cytotoxicity against human MCF7 cells assessed as reduction in cell growth at 10 uM incubated for 72 hrs by MTT assay relative to control; assay type: functional; conditions: MCF7, 72 h, read-out: GI; outline: as §1
HeLa [20] = assay: Cytotoxicity against human HeLa cells assessed as reduction in cell growth at 100 uM incubated for 72 hrs by MTT assay relative to control; assay type: functional; conditions: read-out: GI; outline: as §1
HeLa [21] = assay: Cytotoxicity against human HeLa cells assessed as reduction in cell growth at 30 uM incubated for 72 hrs by MTT assay relative to control; assay type: functional; conditions: read-out: GI
A-431 [22] = assay: Cytotoxicity against human A431 cells assessed as reduction in cell growth incubated for 72 hrs by MTT assay; assay type: functional, cell-based; conditions: A-431, 72 h; outline: as §1
MCF7 [23] = assay: Cytotoxicity against human MCF7 cells assessed as reduction in cell growth at 3 uM incubated for 72 hrs by MTT assay relative to control; assay type: functional; conditions: MCF7, 72 h, read-out: GI; outline: as §1
A-375 [24] = assay: Cytotoxicity against human A375 cells assessed as reduction in cell growth at 3 uM incubated for 72 hrs by MTT assay relative to control; assay type: functional; conditions: A-375, 72 h, read-out: GI; outline: as §1

SMILES | inhibition of growth at 100 µM (A-375 [1]) | inhibition of growth at 1 µM (A-375 [2]) | inhibition of growth at 100 µM (MCF7 [3]) | IC50 (HeLa [4]) | inhibition of growth at 10 µM (A-375 [5]) | inhibition of growth at 100 µM (A-431 [6]) | inhibition of growth at 30 µM (A-375 [7]) | IC50 (MCF7 [8]) | inhibition of growth at 3 µM (A-431 [9]) | inhibition of growth at 3 µM (HeLa [10]) | IC50 (A-375 [11]) | inhibition of growth at 1 µM (MCF7 [12]) | inhibition of growth at 30 µM (A-431 [13]) | inhibition of growth at 10 µM (A-431 [14]) | inhibition of growth at 1 µM (HeLa [15]) | inhibition of growth at 1 µM (A-431 [16]) | inhibition of growth at 30 µM (MCF7 [17]) | inhibition of growth at 10 µM (HeLa [18]) | inhibition of growth at 10 µM (MCF7 [19]) | inhibition of growth at 100 µM (HeLa [20]) | further results
Cc1cccc(/C(N)=N/NC(=S)N2CCCCCC2)n1 | 80.9% | 39.6% | 70.2% | 1 µM | 79.9% | 76.7% | 70.3% | 54.7 µM | 44.1% | 63.6% | 1.8 µM | 6.3% | 63.5% | 45.8% | 49.5% | 42.8% | 38.8% | 71.7% | 21.5% | 82.7% | inhibition of growth at 30 µM (HeLa [21]): 81.2%; IC50 (A-431 [22]): 14.7 µM; inhibition of growth at 3 µM (MCF7 [23]): 15.7%; inhibition of growth at 3 µM (A-375 [24]): 64.5%
N/C(=N\NC(=S)N1CCN(c2ccccn2)CC1)c1ccc(F)cn1 | 76.2% | 49.3% | 74.3% | 2 µM | 56.8% | 77.1% | 73.2% | 22 µM | 43% | 77.3% | 1.4 µM | 13.4% | 62.3% | 47.4% | 22.5% | 31.1% | 58.6% | 80% | 35.8% | 83% | inhibition of growth at 30 µM (HeLa [21]): 87%; IC50 (A-431 [22]): 13.4 µM; inhibition of growth at 3 µM (MCF7 [23]): 27.1%; inhibition of growth at 3 µM (A-375 [24]): 53.1%
Cc1cccc(/C(N)=N/NC(=S)N2CCSCC2)n1 | 77.4% | 47.2% | 46.8% | 1.8 µM | 62.6% | 80.7% | 73.1% | > 100 µM | 51.7% | 54.6% | 1.4 µM | 7.3% | 64.5% | 53.2% | 46.5% | 42.8% | 38.6% | 67.6% | 22.5% | 81.6% | inhibition of growth at 30 µM (HeLa [21]): 85.3%; IC50 (A-431 [22]): 2.6 µM; inhibition of growth at 3 µM (MCF7 [23]): 20.6%; inhibition of growth at 3 µM (A-375 [24]): 60.1%
N/C(=N\NC(=S)N1CCCC1)c1ccccn1 | 87.8% | 65.7% | 74.9% | 6.2 µM | 83.9% | 83.8% | 86% | 3.6 µM | 70.9% | 38.5% | 0.6 µM | 45.9% | 85.2% | 77.2% | 24.7% | 39.8% | 54.6% | 63.5% | 51.7% | 89.1% | inhibition of growth at 30 µM (HeLa [21]): 84.5%; IC50 (A-431 [22]): 1.7 µM; inhibition of growth at 3 µM (MCF7 [23]): 49.8%; inhibition of growth at 3 µM (A-375 [24]): 80%
N/C(=N\NC(=S)N1CCSCC1)c1ccccn1 | 87.8% | 34% | 72.4% | 7.8 µM | 83.9% | 80.8% | 86% | 8.8 µM | 37.2% | 39.7% | 0.76 µM | 16.3% | 81.3% | 61.4% | 25.1% | 31.7% | 72.6% | 54.5% | 54.3% | 88.7% | inhibition of growth at 30 µM (HeLa [21]): 80.6%; IC50 (A-431 [22]): 6.7 µM; inhibition of growth at 3 µM (MCF7 [23]): 29%; inhibition of growth at 3 µM (A-375 [24]): 80%
Cc1ccnc(/C(N)=N/NC(=S)N2CCCCCC2)c1 | 77% | 61.9% | 65.4% | 7 µM | 70.6% | 71% | 76.5% | 6.9 µM | 36.1% | 41.9% | 0.8 µM | 18.2% | 63.4% | 55.5% | 43.2% | 36.3% | 75.9% | 55.8% | 60.3% | 91.6% | inhibition of growth at 30 µM (HeLa [21]): 69.9%; IC50 (A-431 [22]): 8 µM; inhibition of growth at 3 µM (MCF7 [23]): 36.3%; inhibition of growth at 3 µM (A-375 [24]): 70%
